The structures appear in SMILES notation. Where only a bound is given, the exact number is not on record here.

For one test, the system named is Trypanosoma brucei. The test can be described thus: Percentage of activity against Trypanosoma brucei at 12.5 uM.
Conditions: not given
Format: functional. The method, boiled down: (§1)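 Bloodstream-form T. brucei in HMI-9 medium, 10 000 parasites/well, exposed to 12.5, 6.25, 3.13 and 1.56 µM drug for 4 days. Read-out is % inhibition of parasite multiplication. Macrophage toxicity judged on mouse primary peritoneal macrophages.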
As to `COc1ccc2nc3cc(Cl)ccc3c(NCCCN(CCCNc3c4ccc(Cl)cc4nc4ccc(OC)cc34)C(=O)C(CCCCN)NC(=O)OC(C)(C)C)c2c1` (centres undefined), the “Inhibition of parasite multiplication” value is 100%.
Regarding `COc1ccc2nc3cc(Cl)ccc3c(NCCCCN(CCCNc3c4ccc(Cl)cc4nc4ccc(OC)cc34)C(=O)C(C)NC(=O)OC(C)(C)C)c2c1` (centres undefined), the “Inhibition of parasite multiplication” value stood at 100%.

A further test deals with Leishmania infantum. As to the kind of experiment: Percentage of activity against Leishmania infantum 6.25 uM. The format is functional.
Conditions: not given
In short, it runs like this: (§2)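 Starch-stimulated mouse peritoneal macrophages, 30 000/well, infected after 24 h with spleen-derived L. infantum amastigotes (10:1) together with 2-fold drug dilutions (12.5–1.56 µM). Incubated 7 days at 37 °C, 5% CO2. Wright-stained slides scored microscopically as % reduction of total parasite load or of infected macrophages. Uninfected treated cultures judged microscopically for macrophage toxicity.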
As to `COc1ccc2nc3cc(Cl)ccc3c(NCCCN(CCCNc3c4ccc(Cl)cc4nc4ccc(OC)cc34)C(=O)C(CCCCN)NC(=O)OC(C)(C)C)c2c1` (centres undefined), the “Antileishmanial activity (% reduction of parasite load)” value worked out at 0%.
As to `COc1ccc2nc3cc(Cl)ccc3c(NCCCCN(CCCNc3c4ccc(Cl)cc4nc4ccc(OC)cc34)C(=O)C(C)NC(=O)OC(C)(C)C)c2c1` (centres undefined), the “Antileishmanial activity (% reduction of parasite load)” value came to 40%.

A further test has as its system Trypanosoma cruzi. As to the kind of experiment: Percentage of activity against Trypanosoma cruzi at 1.56 uM.
Conditions: not given
Format: functional. In short, it runs like this: (§3)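 Mouse peritoneal macrophages, 30 000/well, infected after 24 h with about 100 000 T. cruzi trypomastigotes per well plus 2-fold drug dilutions (12.5–1.56 µM). Incubated 4 days at 37 °C, 5% CO2. Methanol-fixed, Giemsa-stained and scored microscopically as % reduction of total parasite load (free trypomastigotes plus intracellular amastigotes) versus untreated controls.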
Turning to `COc1ccc2nc3cc(Cl)ccc3c(NCCCN(CCCNc3c4ccc(Cl)cc4nc4ccc(OC)cc34)C(=O)C(CCCCN)NC(=O)OC(C)(C)C)c2c1` (centres undefined), the Parasite load reduction stood at 0%.
`COc1ccc2nc3cc(Cl)ccc3c(NCCCCN(CCCNc3c4ccc(Cl)cc4nc4ccc(OC)cc34)C(=O)C(C)NC(=O)OC(C)(C)C)c2c1` (centres undefined) came in with a Parasite load reduction of 0%.

The subject of a further test is Plasmodium falciparum. As to the kind of experiment: In vitro sensitivity for Plasmodium falciparum FcB1R. Format: functional, organism-based.
Conditions: not given
The method, boiled down:
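Asynchronous P. falciparum cultures in human erythrocytes (0.5% parasitemia, 1% haematocrit) exposed to serially diluted drug for 24 h at 37 °C. [3H]hypoxanthine (0.5 µCi/well) then added for a further 24 h. Uptake compared with drug-free controls on the same plate. IC50 taken from the concentration–response curve, averaged over independent experiments. DMSO ≤0.1%.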
As a reminder, the IC50 is the midpoint of a concentration-inhibition curve. The compound `COc1ccc2nc3cc(Cl)ccc3c(NCCCN(CCCNc3c4ccc(Cl)cc4nc4ccc(OC)cc34)C(=O)C(CCCCN)NC(=O)OC(C)(C)C)c2c1` (centres undefined) registered a half-maximal inhibitory concentration (IC50) above 500 nM.
With `COc1ccc2nc3cc(Cl)ccc3c(NCCCCN(CCCNc3c4ccc(Cl)cc4nc4ccc(OC)cc34)C(=O)C(C)NC(=O)OC(C)(C)C)c2c1` (centres undefined), 330 nM corresponded to half-maximal inhibition (IC50).

The test system of a further test is Trypanosoma cruzi. The test can be described thus: Percentage of activity against Trypanosoma cruzi at 12.5 uM. The format is functional.
Conditions: not given
In short, it runs like this:
as §3
Regarding `COc1ccc2nc3cc(Cl)ccc3c(NCCCN(CCCNc3c4ccc(Cl)cc4nc4ccc(OC)cc34)C(=O)C(CCCCN)NC(=O)OC(C)(C)C)c2c1` (centres undefined), the “T. cruzi parasite load reduction” value is 99%.
On to `COc1ccc2nc3cc(Cl)ccc3c(NCCCCN(CCCNc3c4ccc(Cl)cc4nc4ccc(OC)cc34)C(=O)C(C)NC(=O)OC(C)(C)C)c2c1` (centres undefined), for which the “T. cruzi parasite load reduction” value came to 90%.

The subject of a further test is Trypanosoma cruzi. As to the kind of experiment: Percentage of activity against Trypanosoma cruzi at 6.25 uM Concentration. Format: functional.
Conditions: not given
The method, boiled down: as §3
On to `COc1ccc2nc3cc(Cl)ccc3c(NCCCN(CCCNc3c4ccc(Cl)cc4nc4ccc(OC)cc34)C(=O)C(CCCCN)NC(=O)OC(C)(C)C)c2c1` (centres undefined), for which the “Reduction of T. cruzi parasite load” value came out at 90%.
In the case of `COc1ccc2nc3cc(Cl)ccc3c(NCCCCN(CCCNc3c4ccc(Cl)cc4nc4ccc(OC)cc34)C(=O)C(C)NC(=O)OC(C)(C)C)c2c1` (centres undefined), the “Reduction of T. cruzi parasite load” value is given as 70%.

The next test concerns Leishmania infantum. As to the kind of experiment: Percentage of activity against Leishmania infantum at 1.56 uM. The format is functional.
Conditions: not given
The method, boiled down:
as §2
As for `COc1ccc2nc3cc(Cl)ccc3c(NCCCN(CCCNc3c4ccc(Cl)cc4nc4ccc(OC)cc34)C(=O)C(CCCCN)NC(=O)OC(C)(C)C)c2c1` (centres undefined), the “Antileishmanial activity (% reduction of parasite load)” value came to 0%.
With `COc1ccc2nc3cc(Cl)ccc3c(NCCCCN(CCCNc3c4ccc(Cl)cc4nc4ccc(OC)cc34)C(=O)C(C)NC(=O)OC(C)(C)C)c2c1` (centres undefined), the “Antileishmanial activity (% reduction of parasite load)” value was 0%.

In the next test the test system is Trypanosoma brucei. The test can be described thus: Percentage of activity against Trypanosoma brucei at 1.56 uM. The format is functional.
Conditions: not given
In short, it runs like this:
as §1
Take `COc1ccc2nc3cc(Cl)ccc3c(NCCCN(CCCNc3c4ccc(Cl)cc4nc4ccc(OC)cc34)C(=O)C(CCCCN)NC(=O)OC(C)(C)C)c2c1` (centres undefined): the “Percent inhibition of parasite multiplication” value is listed as 100%.
Turning to `COc1ccc2nc3cc(Cl)ccc3c(NCCCCN(CCCNc3c4ccc(Cl)cc4nc4ccc(OC)cc34)C(=O)C(C)NC(=O)OC(C)(C)C)c2c1` (centres undefined), the “Percent inhibition of parasite multiplication” value was determined as 100%.

In a further test the test system is Leishmania infantum. The test can be described thus: In Vitro evaluation for the percentage of activity towards Leishmania infantum at 12.5 uM Concentration. The format is functional.
Conditions: not given
The method, boiled down:
as §2
On to `COc1ccc2nc3cc(Cl)ccc3c(NCCCN(CCCNc3c4ccc(Cl)cc4nc4ccc(OC)cc34)C(=O)C(CCCCN)NC(=O)OC(C)(C)C)c2c1` (centres undefined), for which the “Percent inhibition of Leishmania infantum” value is given as 40%.
Turning to `COc1ccc2nc3cc(Cl)ccc3c(NCCCCN(CCCNc3c4ccc(Cl)cc4nc4ccc(OC)cc34)C(=O)C(C)NC(=O)OC(C)(C)C)c2c1` (centres undefined), the “Percent inhibition of Leishmania infantum” value amounted to 70%.

Another test has as its system Trypanosoma cruzi. The test can be described thus: Percentage of activity against Trypanosoma cruzi at 3.13 uM. The format is functional.
Conditions: not given
The method, boiled down: as §3
Take `COc1ccc2nc3cc(Cl)ccc3c(NCCCN(CCCNc3c4ccc(Cl)cc4nc4ccc(OC)cc34)C(=O)C(CCCCN)NC(=O)OC(C)(C)C)c2c1` (centres undefined): the “Reduction of T. cruzi parasite load” value was determined as 40%.
On to `COc1ccc2nc3cc(Cl)ccc3c(NCCCCN(CCCNc3c4ccc(Cl)cc4nc4ccc(OC)cc34)C(=O)C(C)NC(=O)OC(C)(C)C)c2c1` (centres undefined), for which the “Reduction of T. cruzi parasite load” value was 20%.

For another test, the system named is Leishmania infantum. The test can be described thus: Percentage of activity against Leishmania infantum at 3.13 uM. Format: functional.
Conditions: not given
In short, it runs like this: as §2
For `COc1ccc2nc3cc(Cl)ccc3c(NCCCN(CCCNc3c4ccc(Cl)cc4nc4ccc(OC)cc34)C(=O)C(CCCCN)NC(=O)OC(C)(C)C)c2c1` (centres undefined), the “Percent antileishmanial activity (reduction of parasite load)” value was determined as 0%.
Turning to `COc1ccc2nc3cc(Cl)ccc3c(NCCCCN(CCCNc3c4ccc(Cl)cc4nc4ccc(OC)cc34)C(=O)C(C)NC(=O)OC(C)(C)C)c2c1` (centres undefined), the “Percent antileishmanial activity (reduction of parasite load)” value is 20%.

A further test concerns MRC5. The test can be described thus: Cytotoxicity on MRC-5 cells at 25 uM. Format: functional. The settings on record: Homo sapiens. In short, it runs like this:
(§4)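 MRC-5 human diploid embryonic lung cells seeded at 5 000/well, washed after 24 h, then given 2-fold drug dilutions (25, 12.5, 6.25, 3.13 µM) in RPMI + 5% FCS, final DMSO below 0.5%. Incubated 7 days at 37 °C, 5% CO2. MTT colorimetric read-out, scored as % reduction of absorbance at 540 nm versus untreated controls.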
For the compound `COc1ccc2nc3cc(Cl)ccc3c(NCCCN(CCCNc3c4ccc(Cl)cc4nc4ccc(OC)cc34)C(=O)C(CCCCN)NC(=O)OC(C)(C)C)c2c1` (centres undefined), the cytotoxicity at 25 µM is 100%.
As to `COc1ccc2nc3cc(Cl)ccc3c(NCCCCN(CCCNc3c4ccc(Cl)cc4nc4ccc(OC)cc34)C(=O)C(C)NC(=O)OC(C)(C)C)c2c1` (centres undefined), the cytotoxicity at 25 µM is 100%.

The subject of the next test is Trypanosoma brucei. The test can be described thus: Percentage of activity against Trypanosoma brucei at 6.25 uM.
Conditions: not given
Format: functional. The method, boiled down: as §1
For the compound `COc1ccc2nc3cc(Cl)ccc3c(NCCCN(CCCNc3c4ccc(Cl)cc4nc4ccc(OC)cc34)C(=O)C(CCCCN)NC(=O)OC(C)(C)C)c2c1` (centres undefined), the “Inhibition of parasite multiplication” value is given as 100%.
On the same count and under the same terms, as for `COc1ccc2nc3cc(Cl)ccc3c(NCCCCN(CCCNc3c4ccc(Cl)cc4nc4ccc(OC)cc34)C(=O)C(C)NC(=O)OC(C)(C)C)c2c1` (centres undefined), the figure is 100%.

The next test has as its system Trypanosoma brucei. As to the kind of experiment: Percentage of activity against Trypanosoma brucei at 3.13 uM. The format is functional.
Conditions: not given
In short, it runs like this: as §1
Compound `COc1ccc2nc3cc(Cl)ccc3c(NCCCN(CCCNc3c4ccc(Cl)cc4nc4ccc(OC)cc34)C(=O)C(CCCCN)NC(=O)OC(C)(C)C)c2c1` (centres undefined) displayed a Parasite growth inhibition of 100%.
Consider `COc1ccc2nc3cc(Cl)ccc3c(NCCCCN(CCCNc3c4ccc(Cl)cc4nc4ccc(OC)cc34)C(=O)C(C)NC(=O)OC(C)(C)C)c2c1` (centres undefined), for which the Parasite growth inhibition is 100%.

For another test, the system named is MRC5. The test can be described thus: Cytotoxicity on MRC-5 cells at 12.5 uM. The format is functional. To be noted: Homo sapiens. In short, it runs like this: as §4
`COc1ccc2nc3cc(Cl)ccc3c(NCCCN(CCCNc3c4ccc(Cl)cc4nc4ccc(OC)cc34)C(=O)C(CCCCN)NC(=O)OC(C)(C)C)c2c1` (centres undefined) yielded a cytotoxicity at 12.5 µM of 100%.
In turn, `COc1ccc2nc3cc(Cl)ccc3c(NCCCCN(CCCNc3c4ccc(Cl)cc4nc4ccc(OC)cc34)C(=O)C(C)NC(=O)OC(C)(C)C)c2c1` (centres undefined) came in with a cytotoxicity at 12.5 µM of 100%.

The next test concerns MRC5. As to the kind of experiment: Cytotoxicity on MRC-5 cells at 6.25 uM. The format is functional. To be noted: Homo sapiens. In short, it runs like this:
as §4
The compound `COc1ccc2nc3cc(Cl)ccc3c(NCCCN(CCCNc3c4ccc(Cl)cc4nc4ccc(OC)cc34)C(=O)C(CCCCN)NC(=O)OC(C)(C)C)c2c1` (centres undefined) showed a cytotoxicity at 6.25 µM of 40%.
On to `COc1ccc2nc3cc(Cl)ccc3c(NCCCCN(CCCNc3c4ccc(Cl)cc4nc4ccc(OC)cc34)C(=O)C(C)NC(=O)OC(C)(C)C)c2c1` (centres undefined), for which the cytotoxicity at 6.25 µM came to 0%.

The next test has as its system MRC5. As to the kind of experiment: Cytotoxicity on MRC-5 cells at 3.13 uM. To be noted: Homo sapiens. The format is functional. The method, boiled down: as §4
Take `COc1ccc2nc3cc(Cl)ccc3c(NCCCN(CCCNc3c4ccc(Cl)cc4nc4ccc(OC)cc34)C(=O)C(CCCCN)NC(=O)OC(C)(C)C)c2c1` (centres undefined): the cytotoxicity at 3.13 µM is 0%.
For `COc1ccc2nc3cc(Cl)ccc3c(NCCCCN(CCCNc3c4ccc(Cl)cc4nc4ccc(OC)cc34)C(=O)C(C)NC(=O)OC(C)(C)C)c2c1` (centres undefined), the cytotoxicity at 3.13 µM worked out at 0%.
